Here are results for 32 molecules from ChEMBL document CHEMBL1126243, “A novel class of cardiotonic agents: synthesis and biological evaluation of 5-substituted 3,6-dihydrothiadiazin-2-ones with cyclic AMP phosphodiesterase inhibiting and myofibrillar calcium sensitizing properties” (J Med Chem, 1992).

Assay [1] deals with cardiac myofibrillar ATPase (Canis familiaris). In words: Change in calcium-induced activation of canine cardiac myofibrillar ATPase at 200 uM. Conditions: Canis lupus familiaris.
Assay [2] deals with Canis familiaris. As to the kind of experiment: Peak response for heart rate was determined in conscious Dog at the dose of 30 ug/kg by peroral administration and measured as% changes of control. The following applies: route oral.
Assay [3] concerns the target Phosphodiesterase; PDE3 & PDE4. As to the kind of experiment: Inhibition of dog left ventricle sarcoplasmic reticulum bound low-Km c-AMP phosphodiesterase. It is filed as protein assay, Canis lupus familiaris. In outline: (§1)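 SR vesicles from dog left ventricle, isolated on a sucrose gradient after Ca2+ oxalate loading. Radiochemical assay at 30 °C with 1 µM [3H]cAMP, 12 mM Tris-HCl, 0.5 mM MgCl2, 137 mM NaCl and 20 mM glucose; products separated on Dowex after 5'-nucleotidase step. Less than 25% substrate hydrolysed. Triplicates at 10 concentrations (10^-9–10^-4 M), DMSO 1%. IC50 from Hill plot of mean curve over at least 3 preparations.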

Assay [4] has as its system cardiac myofibrillar ATPase (Canis familiaris). In words: c[Ca2+] concentration required for half-maximal activation of the cardiac myofibrillar ATPase at 100 uM dose of the compound. Conditions: Canis lupus familiaris.
Assay [5] shares this test system. As to the kind of experiment: c[Ca2+] concentration required for half-maximal activation of the cardiac myofibrillar ATPase at 30 uM dose of the compound. Conditions: Canis lupus familiaris.
Assay [6] relates to Canis familiaris. As to the kind of experiment: Peak response for contractility was determined in conscious Dog at the dose of 30 ug/kg by peroral administration and measured as% changes of control. Conditions: route oral.
Assay [7] has as its system cardiac myofibrillar ATPase (Canis familiaris). In words: Shift induced by 200 uM of compound, of the [Ca2+] concentration required for half-maximal activation of the canine cardiac myofibrillar ATPase. The following applies: Canis lupus familiaris.
Assay [8] has the same test system. As to the kind of experiment: Shift induced by 30 uM of compound, of the [Ca2+] concentration required for half-maximal activation of the canine cardiac myofibrillar ATPase. Conditions: Canis lupus familiaris.
The test system is the same in assay [9]. In words: Shift induced by 10 uM of compound, of the [Ca2+] concentration required for half-maximal activation of the canine cardiac myofibrillar ATPase. Conditions: Canis lupus familiaris.
The test system is the same in assay [10]. In words: Shift induced by 3 uM of compound, of the [Ca2+] concentration required for half-maximal activation of the canine cardiac myofibrillar ATPase. Conditions: Canis lupus familiaris.
The nature of assay [11]: Inhibition of dog left ventricle sarcoplasmic reticulum bound low-Km cAMP phosphodiesterase. Further details: species or system Canis lupus familiaris. In outline: as §1
For assay [12], the system named is cardiac myofibrillar ATPase (Canis familiaris). In words: Shift induced by 1 uM of compound, of the [Ca2+] concentration required for half-maximal activation of the canine cardiac myofibrillar ATPase. The following applies: Canis lupus familiaris.
The test system is the same in assay [13]. In words: Shift induced by 100 uM of compound, of the [Ca2+] concentration required for half-maximal activation of the canine cardiac myofibrillar ATPase. The following applies: Canis lupus familiaris.

pIC50: −log10 of the molar value.

The IC50 is the concentration needed to halve the response being measured. A higher IC50 goes with a need for much substance. Consider `CC1SC(=O)NN=C1c1ccc2c(c1)C(C)(C)C(=O)N2` (stereo not given), for which the values for the Delta pCa50 in assay [1], in [4] and in assay [5] were 0.31, 0.24 and 0.09, respectively. Moreover, the Change with Canis familiaris [2] is listed as 8%; in the assay with Canis familiaris [6], 73%. The same molecule came in with an IC50 in assay [3] of 330 nM.
Turning to `CSC1(C)C(=O)Nc2ccc(C3=NNC(=O)SC3C)cc21` (stereo not given), the Delta pCa50 in assay [7] was found to be 0.33.
On to `CC1(C)C(=O)Nc2cc3[nH]c(-c4ccncc4)nc3cc21` [ADIBENDAN], for which the Delta pCa50 in assay [1] was determined as 0.16. This molecule displayed an IC50 in assay [3] of 520 nM.
Consider `CSC1C(=O)Nc2ccc(C3=NNC(=O)SC3)cc21` (stereo not given), for which the Delta pCa50 in [1] came to 0.28.
In the case of `CC1SC(=O)NN=C1c1ccc2c(c1)C1(CCCCC1)C(=O)N2` (stereo not given), in assay [8], the Delta pCa50 was determined as 0.39. The molecule also gave an IC50 in [3] of 1300 nM.
What is called pIC50 is the negative decadic logarithm of the IC50, by convention in mol/L. A higher pIC50 goes with a small IC50. Consider `CC1SC(=O)NN=C1c1ccc2c(c1)C1(SCCCS1)C(=O)N2` (stereo not given), for which the Delta pCa50 in assay [9] is 0.65; in assay [8], 0.76; in assay [10] it was 0.48; in assay [12], 0.12. The molecule also gave a pIC50 in assay [11] of 6.59.
As to `CC1SC(=O)NN=C1c1ccc2c(c1)C1(CCCS1)C(=O)N2` (stereo not given), the Delta pCa50 in assay [8] was 0.37. In assay [3], the half-maximal inhibitory concentration (IC50) amounted to 1400 nM.
Consider `CC1(C)C(=O)Nc2ccc(C3=NNC(=O)CC3)cc21`, for which the Delta pCa50 in assay [7] is -0.04.
`O=C1CCc2cc(C3=NNC(=O)SC3)ccc2N1`: in assay [8], the Delta pCa50 amounted to 0.
Consider `CC1NC(=O)NN=C1c1ccc2c(c1)C(C)(C)C(=O)N2` (stereo not given), for which, in [13], the Delta pCa50 was -0.04. For the same molecule, in [3], the IC50 was determined as 170 nM.
As for `CC1CC(=O)NN=C1c1ccc2c(c1)C(C)(C)C(=O)N2` (stereo not given), the Delta pCa50 in assay [13] is -0.09. In [3], the IC50 came out at 240 nM.
Turning to `CC1SC(=O)NN=C1c1ccc2c(c1)C(C)(C)CC(=O)N2` (stereo not given), in assay [8], the Delta pCa50 stood at 0.45. The Change with Canis familiaris [2] came to 5%; in the assay with Canis familiaris [6], 21%.
With `CSC1(C)C(=O)Nc2ccc(C3=NNC(=O)CC3C)cc21` (stereo not given), in assay [1], the Delta pCa50 came out at 0.11.
Same read-out and setting: the result for `O=C1Cc2cc(C3=NNC(=O)SC3)ccc2N1` reads 0.08.
As to `CC1SC(=O)NN=C1c1ccc2c(c1)CC(C)(C)C(=O)N2` (stereo not given), the Delta pCa50 in assay [8] turned out to be 0.33. In addition, the Change in the assay on Canis familiaris [2] was determined as 24%; with Canis familiaris [6], 26%.
In the case of `CC1C(=O)Nc2ccc(C3=NNC(=O)SC3)cc21` (stereo not given), the Delta pCa50 in [1] turned out to be 0.15.
As for `CSC1(C)C(=O)Nc2ccc(C3=NNC(=O)SC3)cc21` (stereo not given), in assay [1], the Delta pCa50 amounted to 0.39. In addition, in [3], the IC50 was determined as 1200 nM.
As to `Cc1cc(C2=NNC(=O)SC2C)cc2c1NC(=O)C2(C)C` (stereo not given), the Delta pCa50 in assay [8] amounted to 0.26. Moreover, the pIC50 in [11] was 6.62.
For the molecule `CC1SC(=O)NN=C1c1ccc2c(c1)C(C)(C)NC(=O)N2` (stereo not given), in [8], the Delta pCa50 turned out to be 0.24. Besides, the figures for the Change in the assay on Canis familiaris [2] and with Canis familiaris [6] were 9% and 38%, respectively.
In the case of `CC1SC(=O)NN=C1c1ccc2c(c1)C1(CC1)C(=O)N2` (stereo not given), the Delta pCa50 in assay [8] was determined as 0.14. This molecule came in with an IC50 in assay [3] of 36 nM.
As for `COc1cc([S+](C)[O-])ccc1-c1nc2cccnc2[nH]1` (stereo not given) [SULMAZOLE], in [11], the negative-log IC50 (pIC50) is 3.85.
As to `Cc1cc2c(cc1C1=NNC(=O)SC1C)C(C)(C)C(=O)N2` (stereo not given), the Delta pCa50 in assay [8] was -0.06. Further, the IC50 in assay [3] was 3300 nM.
For `CC1OC(=O)NN=C1c1ccc2c(c1)C(C)(C)C(=O)N2` (stereo not given), the Delta pCa50 in [13] is 0.04. The molecule further returned an IC50 in assay [3] of 960 nM.
`CC1(C)C(=O)Nc2ccc(C3=NNC(=O)SC3)cc21`: the Delta pCa50 in assay [1] came to 0.16.
On to `CC1SC(=O)NN=C1c1ccc2c(c1)C1(SCCS1)C(=O)N2` (stereo not given), for which, in assay [8], the Delta pCa50 came to 0.57. This molecule also had a pIC50 in [11] of 6.46.
Regarding `Cc1nc(O)c(N)cc1-c1ccccc1`, in assay [1], the Delta pCa50 is 0.1. Besides, the IC50 in assay [3] was found to be 18000 nM.
As for `CC1SC(=O)NN=C1c1ccc2c(c1)C1(CCCC1)C(=O)N2` (stereo not given), in [8], the Delta pCa50 stood at 0.35. The IC50 in assay [3] is 1100 nM.
On to `CC1(C)SC(=O)NN=C1c1ccc2c(c1)C(C)(C)C(=O)N2`, for which, in [1], the Delta pCa50 was -0.02. The same molecule yielded an IC50 in [3] of 66000 nM.
Regarding `Cc1c(C2=NNC(=O)SC2C)ccc2c1C(C)(C)C(=O)N2` (stereo not given), in [8], the Delta pCa50 is -0.07. Moreover, the pIC50 in assay [11] is 5.04.
As for `CC1[Se]C(=O)NN=C1c1ccc2c(c1)C(C)(C)C(=O)N2` (stereo not given), the Delta pCa50 in assay [13] was determined as 0.3. This molecule also gave an IC50 in [3] of 540 nM.
Turning to `CC1SC(=O)NN=C1c1ccc2c(c1)C(C)(C)OC(=O)N2` (stereo not given), the Delta pCa50 in assay [8] was determined as 0.15. Further, the Change came to 13% with Canis familiaris [2] and 67% in the assay with Canis familiaris [6].
Take `CSC1(C)C(=O)Nc2ccc(C3=NNC(=O)CC3)cc21` (stereo not given): the Delta pCa50 in assay [1] is 0.07.
